Drawing on ChEMBL document CHEMBL1142461, “In vitro biological evaluation of novel 7-O-dialkylaminoalkyl cytotoxic pectolinarigenin derivatives against a panel of human cancer cell lines” (Bioorg Med Chem Lett, 2008), this text covers IC50 and logP for 8 compounds.

What is called IC50 is the concentration that inhibits the measured activity by half. Lower therefore signals inhibition by little substance. What is called logP is the decadic logarithm of the partition coefficient of the neutral form, usually between octanol and water. Low values mean lower lipophilicity, high ones higher lipophilicity.

Each structure is given as a SMILES string.

A short description of data set [1]: Antiproliferative activity against human 142BR cells after 48 hrs by sulforhodamine B assay. The data set is classed as functional, cell-based. The method, boiled down:
(§1)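 Cells grown in RPMI 1640 (ACHN, C32, COR-L23) or DMEM (142BR, A375, A549, Caco-2, Huh-7D12), seeded and allowed to attach for 24 h. Then exposed 48 h to six serial dilutions (DMSO ≤0.5% final, matched in solvent controls), in six replicates. Fixed with ice-cold 40% TCA for 1 h at 4 °C and SRB-stained, read at 564 nm. Survival taken as % of untreated control; IC50 from dose–response curve; mean ± SD.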
Background: Sulforhodamine B stains cellular protein and so reports cell mass.

The test system of another data set is C32. In words: Antiproliferative activity against human C32 cells after 48 hrs by sulforhodamine B assay. It is filed as functional, cell-based. The following applies: C32, 48 h. The method, boiled down: as §1
The next data set deals with Caco-2. In words: Antiproliferative activity against human Caco-2 cells after 48 hrs by sulforhodamine B assay. The data set is classed as functional, cell-based. The following applies: Caco-2, 48 h. Summed up:
as §1

In a further data set the test system is A549. In words: Antiproliferative activity against human A549 cells after 48 hrs by sulforhodamine B assay. It is filed as functional, cell-based. The following applies: A549, 48 h. Summed up: as §1
The subject of another data set is COR-L23. The data set can be described thus: Antiproliferative activity against human COR-L23 cells after 48 hrs by sulforhodamine B assay. The data set is classed as functional, cell-based. The following applies: COR-L23, 48 h. Summed up: as §1
A further data set has as its system ACHN. In words: Antiproliferative activity against human ACHN cells after 48 hrs by sulforhodamine B assay. The data set is classed as functional, cell-based. The method, boiled down:
as §1

The next data set deals with A-375. In words: Antiproliferative activity against human A375 cells after 48 hrs by sulforhodamine B assay. The following applies: A-375, 48 h. It is filed as functional, cell-based. Summed up: as §1
The nature of data set [2]: Partition coefficient, log P of the compound. It is filed as physicochemical. The following applies: octanol/water.
The nature of data set [3]: Antiproliferative activity against human Huh-7D12 cells after 48 hrs by sulforhodamine B assay. The data set is classed as functional, cell-based. The following applies: Huh-7D12, 48 h. Summed up:
as §1

On to `CCN(CC)CCOc1cc2oc(-c3ccc(OC)cc3)cc(=O)c2c(O)c1OC`, for which the IC50 is > 100 µM in data set [1]; > 100 µM with C32; > 100 µM with Caco-2; 59.9 µM in the data set on A549; 41.9 µM with COR-L23; 54.1 µM in the data set with ACHN. Further, the IC50 (with A-375; in [3]) was > 100 µM in each case. Further, in [2], the logP is 3.

As for `COc1ccc(-c2cc(=O)c3c(O)c(OC)c(OCCN(C)C)cc3o2)cc1`, the IC50 in [1] was > 100 µM; with C32, > 100 µM; in the data set on Caco-2 it was > 100 µM; with A549, 13.2 µM; in the data set with COR-L23 it was 9.2 µM; with ACHN, 10.5 µM. Moreover, the 50% inhibitory concentration (IC50) (with A-375; in data set [3]) was > 100 µM each time. In [2], this compound yielded a logP of 2.3.

`COc1ccc(-c2cc(=O)c3c(O)c(OC)c(O)cc3o2)cc1` [PECTOLINARIGENIN]: the IC50 in [1] was > 100 µM; with C32, 7 µM; in the data set with Caco-2, 5.3 µM; with A549, 5.6 µM; in the data set with COR-L23, 4.1 µM; in the data set on ACHN, 15.2 µM. Moreover, the concentration for half-maximal inhibition (IC50) with A-375 is 8.2 µM; in data set [3], > 100 µM. Moreover, the logP in data set [2] stood at 2.

Take `COc1ccc(-c2cc(=O)c3c(O)c(OC)c(OCCN4CCOCC4)cc3o2)cc1`: the IC50 in data set [1] is > 100 µM; with C32, 47.6 µM; with Caco-2, > 100 µM; in the data set on A549 it was 85.1 µM; with COR-L23, 39.5 µM; in the data set on ACHN, 55.7 µM. Further, the 50% inhibitory concentration (IC50) in the data set with A-375 is 58.8 µM; in data set [3], > 100 µM. This compound also showed a logP in data set [2] of 1.9.

Consider `COc1ccc(-c2cc(=O)c3c(O)c(OC)c(OCCN4CCCC4)cc3o2)cc1`, for which the IC50 was > 100 µM in data set [1]; 54.7 µM in the data set with C32; > 100 µM with Caco-2; > 100 µM in the data set on A549; > 100 µM with COR-L23; 12.7 µM in the data set with ACHN. The half-maximal inhibitory concentration (IC50) in the data set with A-375 was 38.6 µM; in data set [3], > 100 µM. The compound also returned a logP in data set [2] of 2.6.

`COc1ccc(-c2cc(=O)c3c(O)c(OC)c(OCCCN(C)C)cc3o2)cc1`: the IC50 in [1] was > 100 µM; with C32 it was 8.9 µM; with Caco-2, > 100 µM; with A549, 7.4 µM; in the data set with COR-L23 it was 7.2 µM; in the data set on ACHN, 10.8 µM. In addition, the IC50 is 7.7 µM in the data set on A-375 and > 100 µM in data set [3]. The lipophilicity (logP) in data set [2] amounted to 2.4.

On to `COc1ccc(-c2cc(=O)c3c(O)c(OC)c(OCCN4CCCCC4)cc3o2)cc1`, for which the IC50 in data set [1] was > 100 µM; in the data set with C32 it was 63.6 µM; in the data set with Caco-2 it was 78.6 µM; with A549, 44.9 µM; in the data set with COR-L23, 34.1 µM; in the data set with ACHN, 92.6 µM. The IC50 with A-375 was 52.3 µM; in [3] it was > 100 µM. The logP in data set [2] was 3.

For `COc1ccc(-c2cc(=O)c3c(O)c(OC)c(O[C@@H]4O[C@H](CO[C@@H]5O[C@@H](C)[C@H](O)[C@@H](O)[C@H]5O)[C@@H](O)[C@H](O)[C@H]4O)cc3o2)cc1` [PECTOLINARIN], the IC50 in [1] is > 100 µM; in the data set on C32, 7.2 µM; in the data set on Caco-2, 6.2 µM; with A549, 38.8 µM; with COR-L23, 5 µM; in the data set with ACHN it was 17.2 µM. Moreover, the 50% inhibitory concentration (IC50) in the data set on A-375 came out at 32.9 µM; in [3], 50.8 µM. In addition, the logP in data set [2] was -0.7.
